Consider eleven molecules from ChEMBL document CHEMBL1134580, “Novel hypotensive agents from Verbesina caracasana. 8. Synthesis and pharmacology of (3,4-dimethoxycinnamoyl)-N(1)-agmatine and synthetic analogues” (2001).

Structures are written as SMILES.

Assay [1] concerns Rattus norvegicus. In words: Changes in diastolic Blood pressure following iv administration at (4.12 umol/kg) anesthetized rats. The class given is functional. In outline:
(§1)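 Adult male Wistar rats (280 ± 5 g) anesthetized with 10% (w/v) ethylurethane in saline, 1 mL/100 g ip. Trachea cannulated for spontaneous breathing, body temperature held at 37 °C, 60 min stabilization. Single iv injection into the femoral vein of a saline-dissolved drug, dose expressed as free base; n = 4 per drug. Aortic systolic/diastolic BP recorded via a femoral artery catheter and pressure transducer; peak change taken.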

Assay [2] deals with Rattus norvegicus. Description: Changes in systolic Blood pressure following iv administration at (4.12 umol/kg) anesthetized rats. In kind it is functional. In outline: as §1
For assay [3], the system named is Rattus norvegicus. In words: Changes in systolic blood pressure following iv administration at 4.12 umol/kg in anesthetized rats. The class given is functional, Artery. Summed up:
as §1

For assay [4], the system named is Rattus norvegicus. In words: Changes in diastolic blood pressure following iv administration at 4.12 umol/kg in anesthetized rats. In kind it is functional, Artery. Summed up: as §1
The test system of assay [5] is Rattus norvegicus. In words: Changes in diastolic blood pressure following iv administration at (4.12 umol/kg) anesthetized rats. In kind it is functional. Summed up:
as §1

The test system of assay [6] is Rattus norvegicus. Description: Changes in systolic blood pressure following iv administration at (4.12 umol/kg) anesthetized rats. In kind it is functional. In outline:
as §1

The test system of assay [7] is Rattus norvegicus. Description: Changes in systolic Blood pressure following iv administration at (25 umol/kg) anesthetized rats. In kind it is functional. In outline:
as §1

Assay [8] relates to Rattus norvegicus. Description: Changes in diastolic Blood pressure following iv administration at (25 umol/kg) anesthetized rats. In kind it is functional. In outline: as §1
For assay [9], the system named is Rattus norvegicus. Description: Changes in systolic blood pressure following iv administration at (12 umol/kg)anesthetized rats. The class given is functional. Summed up: as §1
In assay [10] the test system is Rattus norvegicus. Description: Changes in diastolic blood pressure following iv administration at (12 umol/kg)anesthetized rats. The class given is functional. In outline:
as §1

The test system of assay [11] is Rattus norvegicus. In words: Changes in systolic Blood pressure following iv administration at (5 umol/kg) anesthetized rats. In kind it is functional. Summed up:
as §1

Assay [12] concerns Rattus norvegicus. Description: Changes in diastolic Blood pressure following iv administration at (5 umol/kg) anesthetized rats. The class given is functional. In outline:
as §1

Assay [13] deals with Rattus norvegicus. Description: Changes in systolic Blood pressure following iv administration at (8 umol/kg) anesthetized rats. In kind it is functional. Summed up: as §1
The subject of assay [14] is Rattus norvegicus. Description: Changes in diastolic Blood pressure following iv administration at (8 umol/kg) anesthetized rats. The class given is functional. In outline:
as §1

Turning to `COc1ccc(/C=C/C(=O)NCCN=C(N)N)cc1OC.CS(=O)(=O)O`, the Blood pressure in the assay with Rattus norvegicus [1] is recorded as -33 mmHg; in the assay on Rattus norvegicus [2] it was -29 mmHg.
As to `COc1ccc(/C=C/C(=O)NCCCCN=C(N)N)cc1OC.CS(=O)(=O)O`, the Blood pressure in the assay on Rattus norvegicus [3] was -21 mmHg; in the assay on Rattus norvegicus [4], -30 mmHg.
For the molecule `COc1ccc(C(=O)NCCCC/N=C(\N)NCC=C(C)C)cc1.CS(=O)(=O)O`, the Blood pressure in the assay on Rattus norvegicus [1] was -31 mmHg; in the assay with Rattus norvegicus [2], -28 mmHg.
The like results for `COc1ccc(/C=C/C(=O)NCCCN=C(N)N)cc1OC.CS(=O)(=O)O` were, in that order, -28 mmHg and -24 mmHg.
The like results for `COc1ccc(C=CC(=O)NCCCCN=C(N)N)cc1OC` were, in that order, -10 mmHg and -12 mmHg.
For the molecule `COc1ccc(/C=C/C(=O)NCCCCCCN=C(N)N)cc1OC.CS(=O)(=O)O`, the Blood pressure was -36 mmHg in the assay with Rattus norvegicus [5] and -14 mmHg in the assay with Rattus norvegicus [6].
On to `COc1ccc(/C=C/C(=O)NCCCCCN=C(N)N)cc1OC.CS(=O)(=O)O`, for which the Blood pressure with Rattus norvegicus [1] was -27 mmHg; in the assay on Rattus norvegicus [2], -17 mmHg.
Consider `N=C(N)NCCN1CCCCCCC1` [GUANETHIDINE], for which the Blood pressure in the assay on Rattus norvegicus [7] was -32 mmHg; in the assay with Rattus norvegicus [8], -23 mmHg.
`C[N+](C)(C)CCCCCC[N+](C)(C)C.[Cl-].[Cl-]` [HEXAMETHONIUM CHLORIDE]: the Blood pressure in the assay on Rattus norvegicus [9] is given as -46 mmHg; with Rattus norvegicus [10] it was -30 mmHg.
With `COc1ccc(Cc2nccc3cc(OC)c(OC)cc23)cc1OC` [PAPAVERINE], the figures for the Blood pressure with Rattus norvegicus [11] and with Rattus norvegicus [12] were -21 mmHg and -16 mmHg, respectively.
With `COC(=O)[C@H]1[C@H]2C[C@@H]3c4[nH]c5cc(OC)ccc5c4CCN3C[C@H]2C[C@@H](OC(=O)c2cc(OC)c(OC)c(OC)c2)[C@@H]1OC` [RESERPINE], the values for the Blood pressure with Rattus norvegicus [13] and in the assay with Rattus norvegicus [14] were -34 mmHg and -27 mmHg, respectively.
